Experimental findings from ChEMBL document CHEMBL2385037, “Bioactive dimeric carbazole alkaloids from Murraya koenigii” (J Nat Prod, 2013) are described below.

Data set [1] can be described thus: Antioxidant activity assessed as nitric oxide scavenging activity after 150 mins by Greiss method. In kind it is functional.
Data set [2] concerns Radical scavenging activity. Nature of the data set: Antioxidant activity assessed as DPPH free radical scavenging activity by spectrophotometric analysis. In kind it is functional. Background: The DPPH test is a chemical assay of radical scavenging.
Data set [3] is described as follows: Antioxidant activity assessed as hydroxyl radical scavenging activity after 15 mins by spectrophotometric analysis. Format: functional.
The test system of data set [4] is DNA. Nature of the data set: Displacement of ethidium bromide from calf thymus DNA assessed as decrease in fluorescence intensity by Stern-Volmer plot analysis. Format: nucleic-acid assay. As to conditions: Bos taurus; call rule not given here. The procedure, abridged:
(§1)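 Ethidium bromide displacement: emission of EB bound to CT-DNA (5 μM) is followed while compound is added over 0−50 μM. The Stern–Volmer Kq is the slope of I0/I versus [Q]. Kapp comes from KEB[EB] = Kapp[compound], taking the compound concentration at 50% loss of EB fluorescence, with KEB = 1.0 × 10^7 M−1 and [EB] = 5 μM.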

The test system of data set [5] is DNA. Nature of the data set: Binding affinity to calf thymus DNA assessed as change in hypochromicity at 50 uM by UV-vis titration relative to control. In kind it is nucleic-acid assay. The settings on record: Bos taurus. Summed up: (§2)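 CT-DNA absorption titration: compound held at 50 μM while CT-DNA is raised over 0−25 μM, and electronic absorption spectra are recorded. The intrinsic binding constant Kb is fitted from [DNA]/(εa − εf) versus [DNA], with DNA counted in base pairs. εa = Aobs/[compound]; εf and εb are the free and fully bound extinction coefficients.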

In data set [6] the test system is DNA. Briefly: Displacement of ethidium bromide from calf thymus DNA assessed as decrease in fluorescence intensity by spectrophotometric analysis. Format: nucleic-acid assay. The settings on record: Bos taurus. Summed up:
as §1

Data set [7] addresses T1, Albumin (Bos taurus, UniProt P02769). Nature of the data set: Binding affinity to bovine serum albumin assessed decrease in fluorescence at 1 to 2.5 uM at 15 nm wavelength by fluorescence spectrophotometric analysis. In kind it is ADME. The settings on record: cattle, isolated protein. Summed up: (§3)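 Synchronous fluorescence: BSA (2 μM) is titrated with compound over 0−2.5 μM. Spectra are recorded at wavelength differences Δλ = 15 nm and Δλ = 60 nm.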

For the next data set, the system named is HCT-116. Briefly: Cytotoxicity against human HCT116 cells incubated for 24 hrs followed by compound washout measured after 48 hrs by MTT assay. In kind it is functional, cell-based. (In general: Tetrazolium dyes change colour on reduction, which living cells bring about.)
Another data set relates to AGS. Nature of the data set: Cytotoxicity against human AGS cells incubated for 24 hrs followed by compound washout measured after 48 hrs by MTT assay. In kind it is functional, cell-based.
Another data set relates to HeLa. Nature of the data set: Cytotoxicity against human HeLa cells incubated for 24 hrs followed by compound washout measured after 48 hrs by MTT assay. Format: functional, cell-based.
The target in data set [8] is T1, Albumin. Nature of the data set: Binding affinity to bovine serum albumin assessed decrease in fluorescence at 1 to 2.5 uM at 60 nm wavelength by fluorescence spectrophotometric analysis. In kind it is ADME. The settings on record: cattle, isolated protein. Summed up: as §3
Data set [9] concerns the target T1, Albumin. Briefly: Binding affinity to bovine serum albumin assessed as decrease in fluorescence intensity by Scatchard plot analysis. In kind it is ADME. The settings on record: cattle, isolated protein. The procedure, abridged:
(§4)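 Intrinsic fluorescence quenching: emission spectra of BSA (2 μM) are recorded with compound added over 0−2.5 μM. The quenching data are analysed by Stern–Volmer and Scatchard plots to give the quenching constant Kq, the binding constant and the number of binding sites n.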

Data set [10] is described as follows: Inhibition of alpha glucosidase (unknown origin) assessed as p-nitrophenyl alpha-D-glucopyranoside conversion to p-nitrophenol after 30 mins by spectrophotometric analysis. Further details: species or system Homo sapiens.
For data set [11], the system named is DNA. Nature of the data set: Displacement of ethidium bromide from calf thymus DNA assessed as […] at 1 to 50 uM by fluorescence spectrophotometric analysis relative to control. The settings on record: Bos taurus. In kind it is nucleic-acid assay. The procedure, abridged: as §1
Data set [12] addresses T1, Albumin. Briefly: Binding affinity to bovine serum albumin assessed as change in hypochromicity at 1 to 2.5 uM by spectrophotometric analysis relative to control. Format: ADME. The settings on record: cattle, isolated protein.
The target in data set [13] is T1, Albumin. Nature of the data set: Binding affinity to bovine serum albumin assessed blue shift at 3 uM by UV-vis spectrophotometric analysis. Format: ADME. The settings on record: cattle, isolated protein.
The test system of data set [14] is DNA. Nature of the data set: Binding affinity to calf thymus DNA by absorption titration. In kind it is nucleic-acid assay. As to conditions: Bos taurus. The procedure, abridged: as §2
Data set [15] concerns the target T1, Albumin. Nature of the data set: Binding affinity to bovine serum albumin assessed as decrease in fluorescence intensity by Stern-Volmer plot analysis. In kind it is ADME. The settings on record: cattle, isolated protein. The procedure, abridged:
as §4

T1 sequence (P02769 whole entry): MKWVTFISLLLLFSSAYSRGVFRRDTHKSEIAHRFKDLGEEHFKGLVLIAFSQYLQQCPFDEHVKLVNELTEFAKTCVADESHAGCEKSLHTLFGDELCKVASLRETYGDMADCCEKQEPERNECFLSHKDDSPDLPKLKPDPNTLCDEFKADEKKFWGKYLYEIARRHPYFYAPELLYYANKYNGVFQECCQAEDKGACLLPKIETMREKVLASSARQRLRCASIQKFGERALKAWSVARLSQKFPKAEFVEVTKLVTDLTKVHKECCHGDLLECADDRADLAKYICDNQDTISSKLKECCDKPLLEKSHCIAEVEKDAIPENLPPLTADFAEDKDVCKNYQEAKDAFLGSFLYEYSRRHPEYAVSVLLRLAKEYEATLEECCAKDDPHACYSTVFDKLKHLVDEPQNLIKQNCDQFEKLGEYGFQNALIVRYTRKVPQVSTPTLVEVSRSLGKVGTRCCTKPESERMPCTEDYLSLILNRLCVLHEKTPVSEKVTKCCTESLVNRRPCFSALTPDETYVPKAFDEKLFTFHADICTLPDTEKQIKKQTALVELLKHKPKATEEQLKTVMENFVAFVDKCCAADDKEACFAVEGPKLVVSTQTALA

The term IC50 denotes the concentration needed to halve the response being measured. `Cc1cc(C(C)(C)C)c(O)c(C(C)(C)C)c1` [BUTYLATED HYDROXYTOLUENE]: the figures for the half-maximal inhibitory concentration (IC50) in [1], in data set [2] and in data set [3] were 8.6 µM, 4.5 µM and 11.5 µM, respectively.

For the molecule `COc1ccc2c([nH]c3c4c(c(C)cc32)OC(C)(C/C=C(\C)CCC=C(C)C)C=C4)c1-c1c(O)ccc2[nH]c3c4c(c(C)cc3c12)OC(C)(C/C=C(\C)CCC=C(C)C)C=C4` (stereo not given), the Kq in the data set on DNA [4] was determined as 0.32 ×10⁵ /M; at Albumin [15], 3.52 ×10⁵ /M. For the same molecule, the Activity in the data set on DNA [5] is 82%; at Albumin [7], “Active”; on Albumin [8], “Active”; with DNA [11] it was 44%; at Albumin [12], 47%; at Albumin [13], “Active”. Further, the Kapp in the data set on DNA [6] turned out to be 1.6 ×10⁵ /M. The 50% inhibitory concentration (IC50) with HCT-116 came to 22.3 µM; with AGS, 23.2 µM; in [1], 6.5 µM; with HeLa, 17.2 µM; in [10], 45.4 µM; in data set [2], 31.9 µM. For the same molecule, in data set [3], the IC50 is 12.3 µM. Further, the Kb is 1.02 ×10⁴ /M at Albumin [9] and 4.3 ×10⁵ /M with DNA [14].

In the case of `COc1ccc2c([nH]c3c4c(c(C)cc32)OC(C)(C/C=C(\C)CCC=C(C)C)C=C4)c1-c1ccc2[nH]c3c4c(c(C)cc3c2c1O)OC(C)(C/C=C(\C)CCC=C(C)C)C=C4` (stereo not given), the Kq was 0.1 ×10⁵ /M in the data set on DNA [4] and 2.2 ×10⁵ /M at Albumin [15]. The Activity in the data set with DNA [5] was 55%; on Albumin [7], “Active”; on Albumin [8], “Active”; with DNA [11], 22%; at Albumin [12], 36%; at Albumin [13], “Active”. The Kapp with DNA [6] is 0.5 ×10⁵ /M. Also, the 50% inhibitory concentration (IC50) in data set [1] was determined as 7.2 µM; in data set [10], 41.2 µM; in [2], 31.1 µM; in [3] it was 8.8 µM. The results for the Kb on Albumin [9] and with DNA [14] were 0.72 ×10⁴ /M and 2.2 ×10⁵ /M, respectively.

As to `COc1cc2c(cc1-c1c(OC)ccc3c1[nH]c1c4c(c(C)cc13)OC(C)(C/C=C(\C)CCC=C(C)C)C=C4)c1cc(C)c3c(c1n2C)C=CC(C)(C/C=C(\C)CCC=C(C)C)O3` (stereo not given), the Kq with DNA [4] was 0.3 ×10⁵ /M; at Albumin [15], 2.21 ×10⁵ /M. For the same molecule, the Activity with DNA [5] is 54%; at Albumin [7], “Active”; at Albumin [8] it was “Active”; with DNA [11], 28%; at Albumin [12], 36%; on Albumin [13], “Active”. The Kapp in the data set with DNA [6] was found to be 0.13 ×10⁵ /M. Besides, the IC50 in [1] came out at 8.6 µM; in data set [10] it was 69 µM; in data set [2] it was 41.8 µM; in data set [3] it was 13.2 µM. Besides, the Kb on Albumin [9] came to 0.09 ×10⁴ /M; in the data set on DNA [14], 2 ×10⁵ /M.

Regarding `C[C@@H]1O[C@@H](OC[C@H]2O[C@@H](Oc3c(-c4ccc(O)c(O)c4)oc4cc(O)cc(O)c4c3=O)[C@H](O)[C@@H](O)[C@@H]2O)[C@H](O)[C@H](O)[C@H]1O` [RUTIN], the IC50 is 4.7 µM in data set [1], 4.7 µM in [2] and 19.4 µM in [3].

As for `C[C@H]1O[C@H](O[C@H]2[C@H](O)[C@@H](O)[C@@H](O[C@H]3[C@H](O)[C@@H](O)C(O)O[C@@H]3CO)O[C@@H]2CO)[C@H](O)[C@@H](O)[C@@H]1N[C@H]1C=C(CO)[C@@H](O)[C@H](O)[C@H]1O` (stereo not given in full) [ACARBOSE], the IC50 in [10] is 15.2 µM.
